Measured values published in ChEMBL document CHEMBL4004837, “Synthesis and Characterization of Urofuranoic Acids: In Vivo Metabolism of 2-(2-Carboxyethyl)-4-methyl-5-propylfuran-3-carboxylic Acid (CMPF) and Effects on in Vitro Insulin Secretion” (J Med Chem, 2017).

What was measured:
HEK293 = assay: Cytotoxicity against HEK293 cells assessed as fold change in capase3/7 activity by Caspase-Glo 3/7 assay relative to DMSO; assay type: cell-based; conditions: human
[1] = Drug metabolism in human microsomes at 4 uM after 30 mins by single quad LC/MS analysis; assay type: ADME, Microsome; conditions: read-out: Drug metabolism
[2] = Drug metabolism in mouse microsomes at 4 uM after 30 mins by single quad LC/MS analysis; assay type: ADME, Microsome; conditions: read-out: Drug metabolism
[3] = Suppression of glucose stimulated insulin secretion in mouse pancreatic islet at 200 uM incubated for 24 hrs followed by glucose stimulation for 20 mins by HTRF assay relative to control
CYP3A4 = CYP3A4 (Homo sapiens, UniProt P08684); assay: Inhibition of human microsomal CYP3A4 at 10 uM after 3 mins by single quad LC/MS analysis; assay type: ADME; conditions: microsomes
CYP2D6 = CYP2D6 (Homo sapiens, UniProt P10635); assay: Inhibition of human microsomal CYP2D6 at 10 uM after 3 mins by single quad LC/MS analysis; assay type: ADME; conditions: microsomes
Hepatocyte = assay: Cytotoxicity against mouse primary hepatocytes assessed as fold change in capase3/7 activity by Caspase-Glo 3/7 assay relative to DMSO; assay type: cell-based
[4] = Suppression of high glucose stimulated insulin secretion in mouse pancreatic islets at 200 uM treated for 24 hrs followed by glucose stimulation for 20 mins by HTRF assay relative to control; assay type: ADME, cell-based; conditions: pancreatic islet
In short: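 Mouse islet screening assay in high-glucose (20 mM) medium with compounds at 200 µM. Insulin secretion is expressed as fold change relative to vehicle. Mean of n = 4 experiments with SEM; significance by Student's t-test, p ≤ 0.05.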

CYP2C9 = CYP2C9 (Homo sapiens, UniProt P11712); assay: Inhibition of human microsomal CYP2C9 at 10 uM after 10 mins by single quad LC/MS analysis; assay type: ADME; conditions: microsomes
[5] = Effect on insulin content in KCl-stimulated mouse pancreatic islet at 200 uM incubated for 24 hrs followed by KCl stimulation for 20 mins by HTRF assay; assay type: ADME, cell-based
In short: (§1)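 Mouse islets treated with compounds at 200 µM. Insulin secretion was then measured under low- and high-glucose GSIS conditions and under KCl stimulation, and intracellular insulin content was measured. Mean of n = 4-5 experiments with SEM.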

[6] = Effect on insulin content in glucose-stimulated mouse pancreatic islet at 200 uM incubated for 24 hrs followed by glucose stimulation for 20 mins by HTRF assay; assay type: ADME, cell-based; in short: as §1
[7] = Suppression of KCl-stimulated insulin secretion in mouse pancreatic islet at 200 uM incubated for 24 hrs followed by KCl stimulation for 20 mins by HTRF assay; assay type: ADME, cell-based; in short: as §1
[8] = Suppression of glucose-stimulated insulin secretion in mouse pancreatic islet at 200 uM incubated for 24 hrs followed by glucose stimulation for 20 mins by HTRF assay; assay type: ADME, cell-based; in short: as §1
[9] = Passive permeability in MDCK cells; assay type: ADME, cell-based, Canis lupus familiaris; conditions: dog

Chain of CYP2D6 (P10635 whole entry): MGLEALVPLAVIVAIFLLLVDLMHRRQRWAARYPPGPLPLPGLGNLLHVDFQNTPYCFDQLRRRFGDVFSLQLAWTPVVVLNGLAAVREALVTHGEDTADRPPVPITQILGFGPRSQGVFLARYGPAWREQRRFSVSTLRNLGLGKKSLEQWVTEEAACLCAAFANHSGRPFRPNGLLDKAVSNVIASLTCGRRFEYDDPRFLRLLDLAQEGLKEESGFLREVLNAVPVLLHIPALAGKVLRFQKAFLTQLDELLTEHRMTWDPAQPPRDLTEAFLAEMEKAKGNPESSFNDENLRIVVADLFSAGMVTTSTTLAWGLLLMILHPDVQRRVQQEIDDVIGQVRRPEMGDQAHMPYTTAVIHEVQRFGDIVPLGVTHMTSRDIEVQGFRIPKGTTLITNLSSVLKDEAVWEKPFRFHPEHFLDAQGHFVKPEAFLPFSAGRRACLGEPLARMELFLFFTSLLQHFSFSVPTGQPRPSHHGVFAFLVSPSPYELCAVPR
Chain of CYP3A4 (P08684 whole entry): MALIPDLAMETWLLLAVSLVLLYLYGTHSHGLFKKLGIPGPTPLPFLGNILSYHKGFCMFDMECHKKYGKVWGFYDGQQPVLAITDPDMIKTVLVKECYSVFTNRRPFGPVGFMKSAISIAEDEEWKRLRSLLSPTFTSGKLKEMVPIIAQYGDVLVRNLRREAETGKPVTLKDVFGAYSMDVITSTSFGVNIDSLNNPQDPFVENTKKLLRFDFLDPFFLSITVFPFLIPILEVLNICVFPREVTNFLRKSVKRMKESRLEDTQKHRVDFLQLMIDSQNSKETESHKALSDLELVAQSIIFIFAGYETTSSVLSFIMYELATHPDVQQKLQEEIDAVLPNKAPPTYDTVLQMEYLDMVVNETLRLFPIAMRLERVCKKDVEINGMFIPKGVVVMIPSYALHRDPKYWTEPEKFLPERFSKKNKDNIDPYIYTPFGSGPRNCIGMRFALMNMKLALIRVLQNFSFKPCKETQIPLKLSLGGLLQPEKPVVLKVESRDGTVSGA
Chain of CYP2C9 (P11712 whole entry): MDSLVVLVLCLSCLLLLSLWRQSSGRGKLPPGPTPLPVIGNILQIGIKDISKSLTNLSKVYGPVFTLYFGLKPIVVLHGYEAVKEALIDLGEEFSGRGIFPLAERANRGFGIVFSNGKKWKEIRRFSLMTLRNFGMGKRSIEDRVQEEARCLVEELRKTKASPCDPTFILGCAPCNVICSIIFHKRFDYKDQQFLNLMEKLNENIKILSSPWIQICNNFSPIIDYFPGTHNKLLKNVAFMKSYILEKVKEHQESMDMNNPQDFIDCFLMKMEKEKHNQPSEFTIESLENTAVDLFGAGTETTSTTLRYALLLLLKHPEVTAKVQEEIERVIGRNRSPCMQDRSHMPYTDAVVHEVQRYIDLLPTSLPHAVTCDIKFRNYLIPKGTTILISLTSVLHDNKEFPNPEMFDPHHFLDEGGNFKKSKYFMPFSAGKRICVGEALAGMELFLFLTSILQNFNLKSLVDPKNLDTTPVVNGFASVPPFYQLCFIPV

Compound	metabolised at 0.5 h, 4 µM [1] [%]	metabolised at 0.5 h, 4 µM [2] [%]	inhibition at 0.05 h, 10 µM (CYP3A4) [%]	inhibition at 0.05 h, 10 µM (CYP2D6) [%]	inhibition at 10 min, 10 µM (CYP2C9) [%]	permeability [9]	fold change (FC) (HEK293)	Activity [3]	fold change (FC) (Hepatocyte)	Activity [4]	Activity [5]	Activity [6]	Activity [7]	Activity [8]
CCC(=O)c1oc(CCC(=O)O)c(C(=O)O)c1C	–	–	3	11	10	–	1 to 1.1	–	1.1	–	–	–	–	–
CCCC1(O)OC(O)(CCC(=O)O)C(C(=O)O)=C1C (centres undefined)	–	–	–	–	–	–	1 to 1.1	Non-Toxic	0.9	Non-Toxic	Non-Toxic	Non-Toxic	Non-Toxic	Non-Toxic
Cc1oc(CCC(=O)O)c(C(=O)O)c1C	–	–	–	–	–	–	0.8 to 1	–	2	–	–	–	–	–
CCC(=O)c1oc(CCC(=O)OC)c(C(=O)OC)c1C	–	–	–	–	–	–	1 to 1.1	–	1.5	–	–	–	–	–
CCC[C@H]1C[C@H](C(=O)O)[C@@H](CCC(=O)O)O1	–	–	–	–	–	–	1 to 1.2	–	2	–	–	–	–	–
Cc1c(CCOCc2ccccc2)oc(CCC(=O)O)c1C(=O)O	–	–	–	–	–	–	1.1	–	1.4	–	–	–	–	–
CCCc1oc(CCC(=O)OC)c(C(=O)OC)c1CCC	–	–	–	–	–	–	1 to 1.1	–	0.8 to 0.9	–	–	–	–	–
CCCC1(O)OC(O)(CCC(=O)OC)C(C(=O)OC)=C1C (centres undefined)	–	–	–	–	–	–	0.9 to 1	Non-Toxic	0.3	Non-Toxic	–	–	–	–
CCc1oc(CCC(=O)OC)c(C(=O)OC)c1CC	–	–	–	–	–	–	0.9 to 1	–	0.9 to 1	Toxic	Toxic	Toxic	Toxic	Toxic
CCC[C@H]1C[C@H](C(=O)OC)[C@@H](CCC(=O)OC)O1	–	–	–	–	–	–	1 to 1.1	–	1.3	–	–	–	–	–

Now from value to compound, other results behind:

metabolised at 0.5 h, 4 µM [1] [%]	metabolised at 0.5 h, 4 µM [2] [%]	inhibition at 0.05 h, 10 µM (CYP3A4) [%]	inhibition at 0.05 h, 10 µM (CYP2D6) [%]	inhibition at 10 min, 10 µM (CYP2C9) [%]	permeability [9]	Compound	fold change (FC) (HEK293)	Activity [3]	fold change (FC) (Hepatocyte)	Activity [4]	Activity [5]	Activity [6]	Activity [7]	Activity [8]
16	76	48	20	2	–	COC(=O)CCc1oc2c(c1C(=O)OC)CCCC2	1 to 1.1	Toxic	0.4	Toxic	–	–	–	–
0	20	3	0	9	–	CCCc1oc(CCC(=O)O)cc1C	0.9 to 1	–	0.7	–	–	–	–	–
0	16	22	12	3	–	COC(=O)CCc1oc(C)c(C)c1C(=O)OC	1 to 1.1	–	0.8	–	–	–	–	–
10	9	2	2	3	–	CCCc1oc(CCCO)c(C(=O)O)c1C	1	Non-Toxic	0.6	Non-Toxic	–	–	–	–
0	21	0	3	17	Impermeable	CCc1oc(CCC(=O)O)c(C(=O)O)c1CC	1	–	1.1	Non-Toxic	–	–	–	–
3	7	0	0	0	–	CCCc1oc(CCC(=O)O)c(C(=O)O)c1CCC	1	–	1.6 to 1.8	Toxic	–	–	–	–
100	100	0	0	0	–	CCCc1oc(CCCO)c(C(=O)OC)c1C	1 to 1.1	–	0.6	–	–	–	–	–
–	–	21	0	0	–	CCCc1oc(CCC(C)=O)c(C(C)=O)c1C	0.9	–	0.3	–	–	–	–	–
49	60	59	28	27	–	CCCCCc1oc(CCC(=O)OC)c(C(=O)OC)c1C	1 to 1.2	Non-Toxic	1 to 1.2	Non-Toxic	–	–	–	–
5	7	3	3	9	–	CCCCCc1oc(CCC(=O)O)c(C(=O)O)c1C	1	Toxic	1.2 to 1.5	Toxic	–	–	–	–
21	51	13	5	18	–	CCCc1oc(CCC)c(C(=O)O)c1C	1 to 2	–	1.4	–	–	–	–	–
20	0	0	0	0	–	CCCc1oc(C(=O)O)c(C)c1C	1 to 1.2	–	2.2	–	–	–	–	–
